This note sets out measurements from ChEMBL document CHEMBL3745659, “Synthesis and Characterization of 4,11-Diaminoanthra[2,3-b]furan-5,10-diones: Tumor Cell Apoptosis through tNOX-Modulated NAD(+)/NADH Ratio and SIRT1” (J Med Chem, 2015).

Structures are written as SMILES. Active and inactive are the calls of the source. No cut-off for these calls is given here.

The test system of data set [1] is AGS. Nature of the data set: Induction of apoptosis in human AGS cells assessed as change in mitochondrial transmembrane potential incubated for 1.5 hrs by DiOC6(3) dye-based flow cytometric analysis. Type of data set: functional, cell-based.
The next data set relates to HeLa. Nature of the data set: Antiproliferative activity against human HeLa cells after 72 hrs by MTT assay. It is filed as functional, cell-based.
The nature of data set [2]: Antiproliferative activity against human HCT116 cells after 72 hrs by MTT assay. Type of data set: functional, cell-based. Particulars: HCT-116, 72 h.
Data set [3] has as its system K562. Nature of the data set: Antiproliferative activity against human K562 cells after 72 hrs by MTT assay. It is filed as functional, cell-based. The following applies: K562, 72 h.
Data set [4] in a line: Drug uptake in human K562/4 cells at 3 uM incubated for 2 hrs in presence of verapamil by flow cytometric analysis. It is filed as ADME, cell-based. The following applies: k562/4, 2 h. The method, boiled down:
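K562 and K562/4 cells incubated 2 h with 3 µM compound; uptake measured by flow cytometry as ratios (arbitrary units) of mean fluorescence channels of the histograms; verapamil (10 µM), a Pgp transport blocker, added 30 min before compound where used.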

For data set [5], the system named is AGS. As to the kind of experiment: Induction of apoptosis in human AGS cells after 24 hrs by annexin V-FITC staining-based flow cytometric analysis. Type of data set: functional, cell-based. The method in brief: (§1)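 AGS cells exposed to compound for 24 h; Annexin V-FITC staining and flow cytometry used to give percentage of apoptotic cells; mean ± S.E. from at least three independent experiments.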

The test system of data set [6] is AGS. As to the kind of experiment: Induction of apoptosis in human AGS cells assessed as necrotic cells at 0.1 uM after 24 hrs by annexin V-FITC staining-based flow cytometric analysis (Rvb=0.9%). Type of data set: functional. The method, boiled down:
as §1

Data set [7] deals with AGS. Nature of the data set: Induction of apoptosis in human AGS cells assessed as necrotic cells at 1 uM after 24 hrs by annexin V-FITC staining-based flow cytometric analysis (Rvb=0.9%). It is filed as functional. The method, boiled down:
as §1

Data set [8] concerns AGS. Nature of the data set: Induction of apoptosis in human AGS cells assessed as late apoptotic cells at 0.05 uM after 24 hrs by annexin V-FITC staining-based flow cytometric analysis (Rvb=0.3%). It is filed as functional. The method, boiled down: as §1
In data set [9] the test system is AGS. As to the kind of experiment: Induction of apoptosis in human AGS cells assessed as early apoptotic cells at 0.1 uM after 24 hrs by annexin V-FITC staining-based flow cytometric analysis (Rvb=7.2%). It is filed as functional. The method, boiled down:
as §1

Data set [10] relates to AGS. Nature of the data set: Induction of apoptosis in human AGS cells assessed as early apoptotic cells at 1 uM after 24 hrs by annexin V-FITC staining-based flow cytometric analysis (Rvb=7.2%). Type of data set: functional. The method in brief:
as §1

Data set [11] concerns AGS. As to the kind of experiment: Induction of apoptosis in human AGS cells assessed as viable cells at 1 uM after 24 hrs by annexin V-FITC staining-based flow cytometric analysis (Rvb=91.5%). Type of data set: functional. The following applies: read-out: Activity. The method, boiled down: as §1
Data set [12] relates to AGS. Nature of the data set: Upregulation of phosphorylated p53 level in human AGS cells at 1 and 5 uM after 24 hrs by Western blot analysis. Type of data set: functional, cell-based.
In data set [13] the test system is AGS. As to the kind of experiment: Upregulation of caspase3-directed PARP cleavage in human AGS cells at 5 uM after 24 hrs by Western blot analysis. Type of data set: functional, cell-based.
The test system of data set [14] is AGS. As to the kind of experiment: Downregulation of Bid protein level in human AGS cells after 24 hrs by Western blot analysis. Type of data set: functional, cell-based.
The test system of data set [15] is AGS. Nature of the data set: Increase in intracellular NAD+/NADH ratio in human AGS cells at 5 uM incubated for 5 mins. It is filed as functional, cell-based.
Data set [16] relates to K562. As to the kind of experiment: Resistance index, ratio of IC50 for human K562/4 cells to IC50 for human K562 cells. It is filed as functional.
Data set [17] concerns the target T1, NAD-dependent protein deacetylase sirtuin-1 (Homo sapiens) (UniProt Q96EB6).
T1 sequence (whole entry): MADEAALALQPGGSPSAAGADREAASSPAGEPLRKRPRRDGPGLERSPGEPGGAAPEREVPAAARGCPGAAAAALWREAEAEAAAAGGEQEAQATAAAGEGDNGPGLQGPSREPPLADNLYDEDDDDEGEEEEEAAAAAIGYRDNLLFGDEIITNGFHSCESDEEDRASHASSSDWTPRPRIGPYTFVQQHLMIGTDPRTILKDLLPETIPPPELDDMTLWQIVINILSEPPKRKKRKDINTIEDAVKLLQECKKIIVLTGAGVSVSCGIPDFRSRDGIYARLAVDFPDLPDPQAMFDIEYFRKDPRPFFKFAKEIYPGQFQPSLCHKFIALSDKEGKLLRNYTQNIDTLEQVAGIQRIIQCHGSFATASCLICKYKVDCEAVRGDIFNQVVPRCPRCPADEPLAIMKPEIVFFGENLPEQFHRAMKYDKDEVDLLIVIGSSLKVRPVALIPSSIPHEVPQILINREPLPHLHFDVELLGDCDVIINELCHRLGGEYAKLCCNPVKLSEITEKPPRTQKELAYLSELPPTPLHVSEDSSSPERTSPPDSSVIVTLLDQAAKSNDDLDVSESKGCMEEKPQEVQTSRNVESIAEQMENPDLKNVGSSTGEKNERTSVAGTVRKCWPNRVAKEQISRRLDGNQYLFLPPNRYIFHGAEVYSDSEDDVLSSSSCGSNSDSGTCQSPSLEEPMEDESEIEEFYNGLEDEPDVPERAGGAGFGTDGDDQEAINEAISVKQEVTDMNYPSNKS
As to the kind of experiment: Inhibition of human recombinant SIRT1 deacetylase activity using Arg-His-Lys-Lys(epsilon-acetyl)-AMC as substrate at 5 uM incubated for 45 mins by fluorescence analysis.

The subject of data set [18] is AGS. Nature of the data set: […] in human AGS cells assessed as upregulation of E-Cad after 24 hrs by Western blot analysis. Type of data set: functional, cell-based.
Data set [19] can be described thus: Antiproliferative activity against mouse NIH/3T3 cells after 48 hrs by cell impedance based study. Particulars: NIH3T3, 48 h.
Data set [20] addresses T2, Ecto-NOX disulfide-thiol exchanger 2 (Homo sapiens) (UniProt Q16206).
T2 sequence (whole entry): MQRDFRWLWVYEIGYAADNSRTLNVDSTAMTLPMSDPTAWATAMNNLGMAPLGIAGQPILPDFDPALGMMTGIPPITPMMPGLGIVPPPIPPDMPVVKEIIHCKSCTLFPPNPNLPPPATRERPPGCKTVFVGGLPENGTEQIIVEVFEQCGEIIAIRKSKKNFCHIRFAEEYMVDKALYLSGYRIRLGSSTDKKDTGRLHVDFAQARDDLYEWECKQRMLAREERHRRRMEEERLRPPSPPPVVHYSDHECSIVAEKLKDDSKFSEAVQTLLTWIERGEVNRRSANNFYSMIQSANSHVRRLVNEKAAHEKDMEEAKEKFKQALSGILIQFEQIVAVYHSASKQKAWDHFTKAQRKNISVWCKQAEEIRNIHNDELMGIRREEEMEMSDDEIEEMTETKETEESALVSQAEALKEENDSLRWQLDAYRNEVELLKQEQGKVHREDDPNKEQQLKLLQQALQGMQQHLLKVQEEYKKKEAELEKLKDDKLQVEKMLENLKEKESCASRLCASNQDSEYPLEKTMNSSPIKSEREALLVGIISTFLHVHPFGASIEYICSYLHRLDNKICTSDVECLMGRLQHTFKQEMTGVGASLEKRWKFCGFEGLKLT
As to the kind of experiment: Inhibition of tNOX in human AGS cells assessed as decrease in intracellular NAD+/NADH ratio in human AGS cells at 5 uM incubated for 5 mins.

Data set [21] addresses DNA topoisomerase 2-alpha (Homo sapiens) (UniProt P11388). Nature of the data set: Inhibition of Top2 (unknown origin)-mediated relaxation of pBR322 DNA at 0.1 to 2.5 uM incubated for 30 mins by ethidium bromide staining-based gel electrophoresis assay.

Chain of DNA topoisomerase 2-alpha (Homo sapiens) (P11388 whole entry): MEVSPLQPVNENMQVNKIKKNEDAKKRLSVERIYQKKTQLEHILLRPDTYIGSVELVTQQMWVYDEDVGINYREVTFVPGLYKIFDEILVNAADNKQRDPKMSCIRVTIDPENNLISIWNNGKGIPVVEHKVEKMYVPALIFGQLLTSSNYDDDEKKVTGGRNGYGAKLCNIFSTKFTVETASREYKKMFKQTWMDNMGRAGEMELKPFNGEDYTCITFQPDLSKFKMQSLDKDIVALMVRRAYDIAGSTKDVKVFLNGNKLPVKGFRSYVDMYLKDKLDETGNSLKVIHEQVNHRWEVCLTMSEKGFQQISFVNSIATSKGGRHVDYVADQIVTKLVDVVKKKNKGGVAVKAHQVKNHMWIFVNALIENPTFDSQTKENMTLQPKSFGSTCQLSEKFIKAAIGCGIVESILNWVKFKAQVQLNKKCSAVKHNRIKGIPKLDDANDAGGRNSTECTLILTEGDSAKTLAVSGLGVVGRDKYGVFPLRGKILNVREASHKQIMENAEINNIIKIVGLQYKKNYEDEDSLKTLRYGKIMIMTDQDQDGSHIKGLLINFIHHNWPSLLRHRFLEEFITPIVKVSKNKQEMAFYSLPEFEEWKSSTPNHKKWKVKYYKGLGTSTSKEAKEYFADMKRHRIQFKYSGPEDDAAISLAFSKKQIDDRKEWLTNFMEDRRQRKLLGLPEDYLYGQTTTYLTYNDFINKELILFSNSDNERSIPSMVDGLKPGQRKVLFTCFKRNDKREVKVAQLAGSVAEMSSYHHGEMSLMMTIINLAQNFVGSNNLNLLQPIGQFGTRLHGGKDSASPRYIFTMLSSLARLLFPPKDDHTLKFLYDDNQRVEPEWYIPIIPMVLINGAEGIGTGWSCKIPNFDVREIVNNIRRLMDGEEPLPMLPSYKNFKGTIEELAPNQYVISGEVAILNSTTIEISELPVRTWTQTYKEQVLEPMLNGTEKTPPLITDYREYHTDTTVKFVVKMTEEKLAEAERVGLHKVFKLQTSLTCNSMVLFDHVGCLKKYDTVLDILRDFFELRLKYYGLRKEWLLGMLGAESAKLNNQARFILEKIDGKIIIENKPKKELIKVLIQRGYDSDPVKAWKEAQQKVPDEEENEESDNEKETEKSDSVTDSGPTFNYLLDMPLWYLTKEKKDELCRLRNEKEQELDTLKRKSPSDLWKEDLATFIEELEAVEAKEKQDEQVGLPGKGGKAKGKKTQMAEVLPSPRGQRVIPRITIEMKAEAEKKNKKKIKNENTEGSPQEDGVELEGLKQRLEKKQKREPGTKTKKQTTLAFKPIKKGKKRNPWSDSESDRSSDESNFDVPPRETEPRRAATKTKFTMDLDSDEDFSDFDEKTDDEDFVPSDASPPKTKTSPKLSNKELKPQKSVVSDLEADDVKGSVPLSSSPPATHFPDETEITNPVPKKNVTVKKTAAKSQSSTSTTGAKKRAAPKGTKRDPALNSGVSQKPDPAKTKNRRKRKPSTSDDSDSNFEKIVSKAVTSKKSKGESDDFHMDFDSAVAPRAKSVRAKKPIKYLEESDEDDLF

Regarding `CNCCNc1c2c(c(NCCNC)c3occc13)C(=O)c1ccccc1C2=O`, the result in the data set with AGS [1], with AGS [12], in the data set on AGS [13], in the data set with AGS [14] and in the data set on AGS [18] was Active. The IC50 was found to be 170 nM in the data set with HeLa, 100 nM in [2], 210 nM in the data set on K562 [3] and 230 nM in data set [19]. Moreover, the Drug uptake entry in data set [4] is “Active”. In addition, the Activity result was “Dose-dependent effect” in the data set with AGS [5]; 10.2% with AGS [6]; 15.4% with AGS [7]; 0.7% in the data set on AGS [8]; 25.1% in the data set with AGS [9]; 21.6% with AGS [10]. The viability at 1 µM with AGS [11] worked out at 61.6%. For the same compound, the outcome in the data set with AGS [15] was inactive. Also, in the data set with K562 [16], the “Ratio IC50” value worked out at 0.71. In addition, the inhibition result in [17], in [20] and in data set [21] was “Active” each time.
